The chains are these.
B1: tRNA (parent)
chain: GUUCCGUUGGCGUAAUGGUAACGCGUCUCCCUCCUAAGGAGAAGACUGCGGGUUCGAGUCCCGUACGGAACG

The text below walks through data of the RNAGym collection of RNA variant scans (doi:10.1126/science.aae0568).

Variants at the floor of the assay were thinned out.

In this data set the parent is B1. The experiment in a line: yeast fitness relative to wild type (ratio to wild type); higher = fitter; tRNA-Arg(CCU), competitive growth, 37 C, YPD. The essentials: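 A pool of Saccharomyces cerevisiae strains, each with a tRNA-Arg(CCU) gene variant at the native genomic locus, was competed in YPD at 37°C for 24 hours across six parallel replicates. The variants had been chemically synthesised at a 3% per-site mutation rate over 69 sites, and gene amplicons before and after competition were read by 100-nucleotide paired-end sequencing. Darwinian fitness relative to wild type rested on changes in genotype frequencies. Genotypes required ≥ 100 starting reads, and estimates < 0.5 were set to 0.5.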
Consider GUUCCGUUGGCGUAGUGGUAACGCGUCUACCUCCUAAGGAGAAGACGGCGGGUACGAAUCCCGUACGGAACG [A15G C29A U47G U54A G58A], for which the yeast fitness is not above 0.5.

On to GUUCCGUUGGCGUAAUGGUAACGCGUCUUCCUCCUAAGGAGAAGACUGCGGGUUCGAGUCCCGUACUGAACG [C29U G67U], for which the yeast fitness turned out to be 0.91.

Turning to GCCCCGUUGGCGUAAUGGAAACGCGUCUCCCUCCUAAGGAGAAGACUGCGGGUUCGAGUCCCGUACGGAACG [U2C U3C U19A], the yeast fitness was 0.629.

As to GUUCCGUUGGGAUAAUGGUAAUGCGUCUCCCUCCUAAGGAGAAAACUGCGGGUUCGAGUCCCGUACGGAACG [C11G G12A C22U G44A], the yeast fitness is not above 0.5.

For GUUCCGUUGGCGUAAUGGUAACGCGUCUCCCUCCUAAGGAGAUGACUGGGGGUUGGAGUCCCGUACGGAACG [A43U C49G C55G], the yeast fitness stood at 0.988.

Take GUUCCGUUGGCGUAAUGGUAACGCGUCUCCCUCCUAAGGAGAAGACUGCGGGUUCGAGUCCCGUACGUCACG [G68U A69C]: the yeast fitness was found to be 0.817.

In the case of GUUCCGUUGGCAUAAUGGUAACGCGUCUCCCUCCUAAGGAGAAGACUCCGGGUUCGAGUCCCGUACGGAACG [G12A G48C], the yeast fitness worked out at 0.754.

As for GUUCCGUUGGCGUAGUGGUAACGCGUCUCCCUCCUAAGGAGGAGACUGCGGGUUCGAGUCUCGUACGGAACG [A15G A42G C61U], the yeast fitness was 0.579.

On to GUUCCGUUGGAGUAAUGGUAACGCGUCUCCCCCCUAAGGAGAAGACUGUGGGUUCGAGUCCCGUACGGAACG [C11A U32C C49U], for which the yeast fitness was found to be 0.606.

Consider GUUCGGUUGGCGUAAUGGUAACGCGUCUCCCUCCUAAGGAGAAAACUGCGGGUUCGAGUCCCGUACGGAACG [C5G G44A], for which the yeast fitness was 1.02.

Turning to GUUCCGUUGGCGUAAUGGUAACGCGUCUCCCUACUAAGGAGAAGACUGCGGGUUCGAGUCCCGUACGGAACG [C33A], the yeast fitness was 0.795.

With GUUCCGUUGGCGUAAUGGUAACGCGUCUCCCGCCUAAGGAGAAGACUACGGGUUCGAGUCCCGUACGGAUCG [U32G G48A A70U], the yeast fitness turned out to be 0.553.

Turning to GUUCCGUUGGCGUAAUGGGUACGCGUCUCCCUCCUAAGGAGAAGACUGCGGGUUCGAGUCCCGUACGGAACG [U19G A20U], the yeast fitness stood at 0.955.

As to GUACCGUUGGCGUAAUGAUAACGCGUCUCCCUCCUAAGGAGAAGACUGGGGGUUGGAGUACAGUACGAUACG [U3A G18A C49G C55G C60A C62A G68A A69U], the yeast fitness was determined as 0.623.

GUUCCGUUGACGUAAAGGUAACGCGUCUCCCUCCUAAGGAGAAGACUGCGGGUUCGAGUCCCGUACGGAACG [G10A U16A]: the yeast fitness came to 0.708.

For the variant GUUCCGUUGGCGUAAUGGUGACGUGUCUCCCUCCUAAGGAGAAGACUGCGGGUUCAAGUCCCGUAGGGAACG [A20G C24U G56A C66G], the yeast fitness is not above 0.5.

On to GCUCCGUUGGCGUAAUGGUAACGCGUCUCCCUUCUAAGGAGAAGACUGCGGGUUCGAGUCCCGUACGGUACG [U2C C33U A69U], for which the yeast fitness is not above 0.5.

For the variant GUUCCAUUGGCGUAAUGGUAACGCGUCUCCCUCCUAAGGAGAAGGCUGCGGGUUCGAGUCCCGUACGGAUCG [G6A A45G A70U], the yeast fitness was determined as 0.775.

Consider GAUCCGUUGGCGUAAUGGUAACGCGUCGCCCUCCUAAGGAGAAGACUGCGGGUUCGAGUCCCGUACAGAACG [U2A U28G G67A], for which the yeast fitness is not above 0.5.

For the variant GCUCCGAUGGCGUAAUGGUAACGCGUCUCCCUCCUAAGGAGAAGACUGCGGGUUCGAGUCCCGUUCGGAACG [U2C U7A A65U], the yeast fitness stood at 0.725.

Take GUUCCGUUGGCGUAAUGGUAACGCGUCUGCCUCCUAAGGAGAACACUGGGGGUUCGCGUCCCGUACGGAACG [C29G G44C C49G A57C]: the yeast fitness amounted to 0.598.

As for GUUCCGUUGGGGUAAUGGUAACGCGUCUCCCUCCUAUGGAGAAGACUGCGGGUUCGAGUCCCGUACGGAACG [C11G A37U], the yeast fitness is not above 0.5.

GUUCCGUUGGCGUGAUGGUACCGCGUCUCGCUCCUAAGGAGAAGACUGCGGGUUGGAGUCCCGUACGGAACG [A14G A21C C30G C55G]: the yeast fitness was found to be 0.533.

With GUUCAGUUGGGGUAAUGGUAACGCGUUUCCCUCCUAAGGACAAGACUGCGGGUUCGAGUCCCGUACGGAACG [C5A C11G C27U G41C], the yeast fitness is not above 0.5.

Turning to GUUCCGUUGGCGUAAUGGUAACGCGUCUCCCUCCUAAGGAGAAGGCUGCGGGUUCGUGUCCCGUACGGAACG [A45G A57U], the yeast fitness came to 0.751.

Take GCUCCGUUGGCGUAAUGGUAACGCGUCUCCCUCCAAAGGAGAAGACUGCGGGUUCGAGUCCCGUACGGAACG [U2C U35A]: the yeast fitness came to 0.62.

As for GUUCCGUUGGCGUAAUGGUAUCGCGUCUCCCUCGUAAGGAGAAGACUGCGGAUUCGAGUCACGUACGGAACG [A21U C34G G52A C61A], the yeast fitness is 0.553.

For GUUCCGUUGGCGUAAUGGUAACGCGUCUCCUCCCUAAGGAGAAGACUGCGGGUUCGAGUCCCGUACGGAACG [C31U U32C], the yeast fitness is 0.812.

GUUCCGUUGGCGUAAUGGUAGCGCGUCUCCCUCCUAAGGAGAAGACGGCGGGUUCGAGUCCCGUACGGAACG [A21G U47G]: the yeast fitness was 0.525.

For the variant GUUCCGUUGGCGUAAUGCUAACGCGUCUCCCUCCUAAGGAGAAGACCGCGGGUUCGAGUCCCGUACGGAACG [G18C U47C], the yeast fitness was found to be 0.658.

As to GUUCCGUUGGCGUAUUGGUGACGCGUCUCCCUCCUACGGAGAAGACUGCGGGUUCGAGUCCCGUACGGAACG [A15U A20G A37C], the yeast fitness is not above 0.5.

Take GUUCCGUUGGCGUAAUGGUAUCGCGUCUCCCUCCUAAGGAGAAGACUGCGGGUUCGAGUCCCGUACGGCGCG [A21U A69C A70G]: the yeast fitness worked out at 0.594.

On to GUUCCGAUGGCGUAAUGGUAACGCGUCUCCCUCCUAAGGAGAAGACUGCGGGUUCGAGUCACGUACGGAACG [U7A C61A], for which the yeast fitness was determined as 0.603.

Take GUUCCGUUGGCGUAAUGGUAACGCGUCUCCCUCCUAAGGAGAAGCCUGCGGGUUUGAGUCCCGUACGGAACG [A45C C55U]: the yeast fitness turned out to be 0.692.

With GUUCCGUUGGCGUAGUGGUAACGCGUCUCCCUCCCAAGGAGAAGACUGCGGGUUCGAGUCCCGUACGGAACG [A15G U35C], the yeast fitness was found to be 0.892.

For GUUCCGUUGGCGUAAUGGUAACGCAUCUCCCCCCUAAGGAGAAGACUGCGGGUUCGAGUCCCGUACGGAACG [G25A U32C], the yeast fitness turned out to be 0.832.

For the variant GUUCCGUUGGGGUAAUGGUAACGCGUCUCCCUCCUAAGGAGAAGACUGCUGGUUCGAGUCCGGUACGGAACG [C11G G50U C62G], the yeast fitness was not above 0.5.

Turning to GGUCCGUUGGCGUAAUGGUAACGCGUCUCCCUCCUUAGGAGAAGUCUGCGGGAUCGAGUCCCGUACGGAACG [U2G A36U A45U U53A], the yeast fitness is not above 0.5.
